Assay outcomes: PubChem, several laboratories
Compounds with a hit are over-represented: about 5.5% of the library has one in this group of screens.
HePTP inh – blocks human HePTP tyrosine phosphatase; P35236; recombinant HePTP phosphatase activity, OD absorbance; inhibition, % at 20 µM; 110,000 compounds, 0.64% hits; AID 521; in the data active = inhibition above about 50%;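 note: plate controls were vehicle for no effect and reference inhibitor for full effect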
PostGolgi yeast – growth inhibition of a yeast mutant, post-Golgi transport screen; inhibition, % at 10 µM; post-Golgi transport phenotypic cell assay; AID 739; 98,000 compounds, 0.9% hits;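 note: yeast cells grown in 1536-well plates; yeast grown about 18 h at 30C before absorbance read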
tolC growth inh – growth inhibitors of E. coli BW25113 tolC mutant. OD615. growth inhibition, % at 10 µM (by protocol). 65,000 compounds, 2.2% hits. AID 573;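 active = growth inhibition at or above a cutoff equal to the mean over every tested compound plus 3 SD, cut at about 60% in these data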;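 note: growth measured after 20 h incubation at 37 °C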
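Test system: tolC-deleted E. coli BW25113 | Medium: LB with kanamycin 50 µg/mL | Compound dosing: Single concentration, 10 µM final per compound | Schedule: 37 °C, 20 h exposure | Measured by: OD at 615 nm | Evaluation: Percent growth inhibition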
Ecoli WT expand – E. coli BW25113 growth inhibition, expanded screen | OD600 absorbance | growth inhibition, % at 100 µM | 98,000 compounds, 0.15% hits;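 active = growth inhibition above about 50% at one test dose, limit read from the data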;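 note: growth measured after 20 h incubation at 37 °C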
PLAP activator – human PLAP activation. 96,000 compounds, 1.2% hits. P05187. activation fold at 20 µM. AID 696. purified PLAP enzyme, luminescent substrate read-out; hits give high values; in the data active = activation fold above about 2
Target sequence (P05187 whole entry, looked up): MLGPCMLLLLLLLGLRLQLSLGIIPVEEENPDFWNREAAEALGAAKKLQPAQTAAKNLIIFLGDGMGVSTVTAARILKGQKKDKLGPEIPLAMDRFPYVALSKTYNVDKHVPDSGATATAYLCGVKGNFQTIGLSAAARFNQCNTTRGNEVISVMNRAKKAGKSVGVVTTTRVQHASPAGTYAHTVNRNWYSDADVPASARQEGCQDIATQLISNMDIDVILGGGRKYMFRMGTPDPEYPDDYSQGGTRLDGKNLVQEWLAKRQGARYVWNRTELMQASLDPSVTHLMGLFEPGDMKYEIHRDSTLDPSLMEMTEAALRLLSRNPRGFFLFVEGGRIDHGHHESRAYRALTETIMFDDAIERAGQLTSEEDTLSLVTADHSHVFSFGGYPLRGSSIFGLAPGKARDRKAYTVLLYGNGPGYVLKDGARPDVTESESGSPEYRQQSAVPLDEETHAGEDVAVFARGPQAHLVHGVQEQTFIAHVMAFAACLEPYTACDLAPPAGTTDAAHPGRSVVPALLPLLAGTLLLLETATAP
PostGolgi ctrl – growth of the yeast control strain, post-Golgi counter-screen | efflux-deficient yeast background strain, growth absorbance A615, 16 h | inhibition, % at 10 µM | 98,000 compounds, 5% hits | AID 738
Starred values were filed as active, the others as inactive; nt = not tested or not shown. Cut-off read from the data, not from the text of the source, unless noted: active = inhibition above about 30%; inactive = the rest.

SMILES	HePTP inh	PostGolgi yeast	tolC growth inh	Ecoli WT expand	PLAP activator	PostGolgi ctrl
CN(Cc1ccccc1)Cc1nc2c(c(=O)n(C)c(=O)n2C)n1Cc1ccc(F)cc1	-9	-11	40	2	1.5	27
COc1cccc(-c2ncnn2-c2ccc(C)c(Cl)c2)c1OC	4	nt	nt	nt	nt	nt
COc1ccc(-c2ccnc3nc(Sc4ncc(C(F)(F)F)cc4Cl)nn23)cc1	nt	-7	nt	-12	1.2	40*
COc1cccc(C(=O)/C=C/Nc2ccc(S(=O)(=O)Nc3cccc(C(C)=O)c3)cc2)c1	nt	4	nt	-16	1.1	42*
COc1ccc(NC(=O)c2cc3c(=O)n(C)c4ccccc4c3n2C)cc1OC	-8	-6	75*	-3	1.5	2
Cc1ccccc1-n1c(O)c(C=Nc2ccc(Cl)cc2)c(=O)[nH]c1=O	3	nt	nt	nt	nt	nt
COc1ccc(-c2[nH]c(-c3ccc4c(c3)OCO4)nc2-c2ccccc2)cc1	nt	62*	nt	-8	0.9	34*
COc1ccc(OC)c(C(=O)COC(=O)c2cc(C)oc2C)c1	14	-10	61*	-4	nt	12
O=C(CNC1CCCCCC1)Nc1ccc(N2CCCC2)cc1	nt	6	nt	4	1	22
CN(C)S(=O)(=O)N(Cc1ccc(Br)cc1)c1ccccc1	3	15	88*	8	1.1	13
CN1C(=O)/C(=C/c2ccc(-c3ccc(F)cc3)o2)SC1=S	-5	nt	nt	nt	nt	nt
O=[N+]([O-])c1ccc(-c2ccc(/C=N/NS(=O)(=O)c3ccc(Cl)cc3)o2)cc1	5	nt	nt	nt	nt	nt
O=C(NCc1ccccc1Cl)c1cccc(I)c1	-6	nt	nt	nt	nt	nt
O=S(=O)(Cc1ccccc1)c1nc2ccccc2n1Cc1ccc(Cl)c(Cl)c1	-2	nt	nt	nt	nt	nt
COc1ccc(NC(=O)c2nn3c(C(F)(F)F)cc(-c4ccco4)nc3c2Cl)c(OC)c1	-5	nt	nt	nt	nt	nt
O=C(N/C(=C/c1ccc(-c2cccc([N+](=O)[O-])c2)o1)C(=O)N1CCCCC1)c1ccccc1	-3	nt	nt	nt	nt	nt
CCN(CC)c1ccc(-c2nn3c(-c4n[nH]c5c4CCC5)nnc3s2)cc1	9	-3	74*	-2	1.3	43*
O=C1C=C(C(c2ccccc2)c2ccccc2)C(=O)c2ccccc21	-7	nt	nt	nt	nt	nt
CCOCCCNS(=O)(=O)c1cc(Br)cc2c1N(C(=O)C1CC1)CC2	-7	3	14	5	1.1	6
CC(C)(C)c1ccc(C(=O)Nc2sc3c(c2C(N)=O)CCCCC3)cc1	-7	nt	nt	nt	nt	nt
O=C(CSC(=S)N1CCOCC1)Nc1nc(-c2ccccc2)c(-c2ccccc2)o1	nt	4	nt	-6	0.9	35*
O=C(Cn1cc2c(n1)CCCC2)N1CCc2ccccc21	-4	5	-5	6	0.9	38*
CC1=C(C#N)c2nc(N)c(C#N)c(C)c2/C1=C\c1ccc(-c2cccc(Cl)c2)o1	4	nt	nt	nt	nt	nt
Cn1c(-c2ccc3c(c2)OCO3)cnc1N	7	18	91*	-2	1.1	-1
CSCC[C@H](NC(=O)OC(C)(C)C)C(=O)N/N=C/c1c(C)[nH]c(=O)[nH]c1=O	nt	10	nt	7	2.2*	-3
SMILES	HePTP inh	PostGolgi yeast	tolC growth inh	Ecoli WT expand	PLAP activator	PostGolgi ctrl
CCCC1(C(=O)O)NC(c2ccccc2O)C2C(=O)N(c3cccc(Cl)c3)C(=O)C21 (stereo unspecified)	8	-5	-10	2	2.4*	-5
COc1ccc(N(CC(=O)N2CCN(c3ccccc3OC)CC2)S(=O)(=O)c2ccccc2)c(OC)c1	1	nt	nt	nt	nt	nt
CC(=O)Nc1cccc(C(=O)OC(C(=O)c2ccc(C)cc2)c2ccccc2)c1 (stereo unspecified)	nt	-11	nt	-8	1.2	33*
CO/N=C/c1ccc(Sc2ccccc2N)c([N+](=O)[O-])c1	nt	10	nt	-12	0.9	32*
N#CCSc1nnc(CNc2cccc(Cl)c2)o1	4	4	-7	2	0.9	3
Cc1nc2ccccc2cc1OCc1ccc(Cl)cc1	nt	2	nt	-1	1.1	36*
Cc1ccc(C(C)C)c(OCCCN2CC(C)OC(C)C2)c1 (stereo unspecified)	6	83*	-6	8	1.6	28
O=C(Nc1nnc(COc2ccc(F)cc2)s1)c1cccc2ccccc12	4	nt	nt	nt	nt	nt
CCCN1CCC(=NNC(=O)c2cccc3ccccc23)CC1	-7	nt	nt	nt	nt	nt
CCn1c(CNc2cccc(Cl)c2)nnc1SCC(=O)OC1CCCCC1	7	12	60*	-10	1.8	23
COc1ccc(S(=O)(=O)NCc2ccccn2)c(Cl)c1Cl	-1	-3	4	7	2.1*	21
O=C(O)c1ccc2c(c1)C1C=CCC1C(c1ccc([N+](=O)[O-])cc1)N2 (stereo unspecified)	102*	nt	nt	nt	nt	nt
COc1cccc(C2Nc3ccccc3NC3=C2C(=O)CC(c2ccccc2Cl)C3)c1OC (stereo unspecified)	4	nt	nt	nt	nt	nt
CCCSc1n[nH]c(NC(C)=O)n1	4	-7	-6	8	1	-6
Cc1ccc(C)c(CSc2nnc(-c3cccs3)n2Cc2ccco2)c1	nt	26	nt	-5	1.1	35*
O=C(Nc1ccc2nc(SCc3ccc(Cl)cc3)sc2c1)c1ccccc1C(=O)N1CCOCC1	nt	-5	nt	-11	1.1	33*
CC1(C)Cc2c(c(N3CCCC3)nc3sc4c(N5CCN(CCO)CC5)ncnc4c23)CO1	4	7	65*	12	nt	6
N#Cc1c(NC(=O)CSc2nnnn2C2CCCCC2)sc2c1CCCC2	11	-1	-7	2	1.2	-2
Cc1ccccc1C(=O)N1CC(C)CC(C)C1 (stereo unspecified)	1	nt	nt	nt	nt	nt
COc1ccc(OC)c(NC(=O)c2ccccc2N(Cc2ccccc2)S(=O)(=O)c2ccccc2)c1	-18	nt	nt	nt	nt	nt
O=C(CN1CCN(c2ccccn2)CC1)N(c1ccccc1)c1ccc2ccccc2c1	-17	-9	21	-11	1.6	66*
CNC(=O)C(=O)Nc1cccc2ccccc12	10	nt	nt	nt	nt	nt
Cc1ccc(Cl)cc1NC(=O)C(=O)NCCCO	-3	nt	nt	nt	nt	nt
CN(c1ccc(C(=O)N2CCN(c3ccccc3)CC2)cc1)S(=O)(=O)c1ccccc1	2	nt	nt	nt	nt	nt
Cc1ccc(OC(C)C(=O)Nc2ccc(S(=O)(=O)Nc3cc(C)on3)cc2)cc1 (stereo unspecified)	nt	2	nt	5	1.5	33*
COc1cc(C(=O)Sc2ccc(C)cc2)cc(OC)c1OC	nt	15	nt	2	1.1	45*
CCOC(=O)c1cc2c(ccn2C)n1Cc1ccccc1C	1	1	69*	-10	1.2	14
COc1ccc(-c2nc3oc4cc(OC)ccc4c(=O)c3c(=O)n2Cc2ccco2)cc1	6	6	95*	-14	1.1	17
CCCc1[nH]nc2c1C(c1cc(OC)cc(OC)c1)C(C#N)=C(N)O2 (stereo unspecified)	0	10	-5	1	1.5	-4
O=C1OC(c2ccccc2I)=N/C1=C\c1cccc([N+](=O)[O-])c1	1	nt	nt	nt	nt	nt
